Bioassay records as filed in PubChem.
Myeloid diff MLP: myeloid differentiation induction | ER-HoxA9 myeloid progenitors, lysozyme-GFP differentiation, flow cytometry | calls only at 10 µM | actives 1% (n = 360,000) | AID 624256;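 active = normalized GFP-positive differentiation at or above the plate's own cutoff, the solvent-only control mean plus 3 SD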;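 note: cells exposed to compound for four days before flow analysis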
NR2E3 ag-1: agonists of human NR2E3 nuclear receptor; CHO-S Gal4-NCOR/VP16-NR2E3 two-hybrid, luciferase; inhibition of corepressor binding, % at 3.98 µM; actives 0.35% (n = 360,000);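 active = inhibition above the mean of all tested compounds plus 3 SD, cut at about 70% in these data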;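 note: 0% = DMSO with NR2E3 transfected cells and 100% = cells lacking NR2E3 construct; higher means lower luciferase signal from less NR2E3 corepressor binding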
Target sequence (Q9Y5X4 whole entry, looked up, the tested form may be a part): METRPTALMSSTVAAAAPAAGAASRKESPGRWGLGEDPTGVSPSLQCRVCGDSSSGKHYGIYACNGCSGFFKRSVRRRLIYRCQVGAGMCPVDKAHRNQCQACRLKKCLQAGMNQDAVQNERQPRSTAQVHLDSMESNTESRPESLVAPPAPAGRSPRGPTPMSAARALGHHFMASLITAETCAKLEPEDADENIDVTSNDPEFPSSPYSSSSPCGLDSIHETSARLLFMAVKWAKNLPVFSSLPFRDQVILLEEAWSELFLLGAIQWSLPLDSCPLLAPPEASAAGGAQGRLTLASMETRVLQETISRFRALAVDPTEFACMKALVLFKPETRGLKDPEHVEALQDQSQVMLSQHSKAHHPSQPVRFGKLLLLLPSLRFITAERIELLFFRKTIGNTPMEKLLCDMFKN
NR2E3 ag-2: activates human photoreceptor nuclear receptor NR2E3; inhibition of corepressor binding, % at 4.78 µM; Q9Y5X4; GST-NR2E3/biotin-RetCOR TR-FRET, 1536-well; actives 0.12% (n = 320,000);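 active = percent inhibition above the cutoff of mean plus 3 SD of all tested compounds, set per screening campaign, cut at about 20% in these data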;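 note: 0% = DMSO wells and 100% = biotin wells as full block of FRET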
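System: GST-tagged NR2E3 plus biotinylated RetCOR corepressor; Amount: 1.35 nM GST-tagged NR2E3 final; Dosing: single nominal compound dose of 4.8 µM; Schedule: 5 h incubation at 4 °C; Technique: TR-FRET with europium anti-GST and streptavidin-D2, 340 nm excitation; Controls: biotin wells as high control, 0.6% DMSO wells as low control.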
GAA850 FXN act: increases GAA850 frataxin promoter reporter activity | HEK293 lucGAA850 FXN promoter luciferase reporter, 24 h; percent of 10 µM SAHA response | activation, % at 6 µM | AID 540364 | actives 0.56% (n = 360,000);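 active = activation above the average of all compounds screened plus 3 SD, cutoff fixed separately per campaign, cut at about 7.5% in these data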;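 note: 0% = DMSO wells and 100% = 10 µM SAHA wells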
T cell HTS: T cell immune modulation candidate | 2C CD8+ T cell-vesicle binding, flow cytometry; hits give low values | response (vesicle binding), % at 7 µM | actives 0.068% (n = 330,000);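 active = response, share of CD8 T cells binding vesicles, and their 90th percentile fluorescence all below set limits, cut at about 80% in these data, passing the limit was not always enough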;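 note: values below 100% mean blocked vesicle binding to the CD8+ T cells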
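Material: murine 2C transgenic CD8+ T lymphocytes / Also added: QL9-peptide-loaded Drosophila micro-vesicles bearing Ld, ICAM-1 and B7-1 / Schedule: binding step 1.5 h, 37 °C, antibody labelling 20 min, ice / Signal: flow cytometry, PE anti-B7-1 (FL2) versus Alexa647 anti-CD8 (FL8), PFA-fixed / Evaluation: percent CD8+ FL2 mean versus row control / Benchmarks: naked versus QL9-loaded vesicles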
An asterisk follows results filed as active; i = inactive; . = not tested or not shown; + = active, no number. Sampled rows, rich in hits. Any-hit rate of the full collection: about 2%.

SMILES	Myeloid diff MLP	NR2E3 ag-1	NR2E3 ag-2	GAA850 FXN act	T cell HTS
COC(=O)Cc1ccc(NC(=S)NCCO)cc1	i	23	2	1	260
CC(C)(C)NS(=O)(=O)c1ccc(CCC(=O)Nc2ccc3c(c2)OCCO3)cc1	i	0	0	0	255
Cc1cc(C)n(-c2nc(Nc3ccccc3)nc(-n3nc(C)cc3C)n2)n1	i	-1	5	-1	411
CCOC(=O)C1=C(c2ccccc2)N(C)C(=O)NC1c1ccc(OC(F)F)c(OC)c1 (stereo not given)	+	-17	0	-1	270
Cc1cc(O)c2c(c1O)C(=O)[C@]13C(=C2O)C(=O)[C@@H]2[C@@H](O)[C@H]1[C@@H]1[C@H](O)[C@H]3C(=O)C3=C(O)c4c(O)cc(C)c(O)c4C(=O)[C@]312	+	101*	.	-11	441
CCN(c1ccccc1)S(=O)(=O)c1cc(C(=O)Nc2ccc(F)c(F)c2)ccc1F	+	-14	0	-1	177
N#C/C(=N\Nc1ccc(F)cc1)C(=O)C1CC1	i	-15	2	0	434
Cc1c(C(=O)Nc2ccc(S(N)(=O)=O)cc2)oc2ccc(Cl)cc12	i	-2	2	-1	145
O=c1c(/C=C(\O)c2ccccc2)nc2ccccc2n1-c1ccccc1	+	-26	-2	1	275
COc1ccc([C@@H]2[C@@H]3C(=O)N(C(C)(C)C)C(=O)[C@@H]3[C@]3(Cc4ccccc4)C(=O)N(c4ccc(Br)cc4)C(=O)N23)cc1	i	-22	2	-5	526
COCCCNC(=O)CCCn1c(=O)c2ccccc2n(CC(=O)Nc2c(C)cc(C)cc2C)c1=O	+	-10	3	-1	192
O=C(Cc1ccc([N+](=O)[O-])cc1)c1ccccc1	+	-53	.	0	.
COCCNC(=S)Nc1ccc(N2CCOCC2)c(S(=O)(=O)Nc2ccccc2OC)c1	i	-2	0	0	408
O=C(Cn1ncc2c(=O)oc3ccccc3c21)N1CCCN(Cc2ccccc2F)C1	+	-19	2	1	431
COc1ccc(Cl)cc1NC(=O)CSc1nc2sccc2c(=O)[nH]1	i	10	2	0	172
Cc1ccc([C@@H]2C[C@H]3[C@@H](CN2S(=O)(=O)c2ccc(C)cc2)C(=O)C[C@@H](c2cccc(Cl)c2)N3S(=O)(=O)c2ccc(C)cc2)cc1	i	-15	.	0	.
Cc1nn(CCc2nn[nH]n2)c2nc(-c3ccc(C4CCCCC4)cc3)cc(C(F)(F)F)c12	+	-9	-3	-1	282
Oc1ccccc1-c1nnc(COc2ccc(Cl)cc2Cl)o1	+	-41	1	2	397
COCCn1c(SCC(=O)N2CCOCC2)nnc1-c1ccncc1	i	4	1	1	309
CN(C)NC(=O)C(NC(=O)c1ccccc1)C12CC3CC(CC(C3)C1)C2 (stereo not given)	+	3	0	1	152
CCC(C)NC(=S)Nc1ccc2nc(N3CCOCC3)cc(C)c2c1 (stereo not given)	i	-16	2	1	189
COc1ccc(C(=O)N/C(N)=N/c2nc3ccccc3o2)cc1	i	-44	-3	1	275
Cc1[nH]c2ccccc2c1/C=N/NC(=S)NC(C)C	+	-42	-1	4	219
O=C(/C=C\N1CCOCC1)c1ccc(Br)cc1	i	-31	2	2	181
COc1ccc(OC)c(NC(=O)[C@@H]2CCCN2C(=O)c2cccs2)c1	i	-22	2	2	237
SMILES	Myeloid diff MLP	NR2E3 ag-1	NR2E3 ag-2	GAA850 FXN act	T cell HTS
CCOc1ccccc1OCCCCCc1c(C)n[nH]c1C	+	46	1	-1	285
CC1=C(C(=O)N2CCCCCC2)CC(CC(=O)NC2CCCC2)C(=O)N1CCC1=CCCCC1 (stereo not given)	i	-12	.	.	.
O=C(NCCn1cc(SCc2ccc(F)cc2)c2ccccc21)c1ccccc1F	+	-5	2	2	336
O=C(CCCOc1ccccc1)Nc1cccc(S(=O)(=O)N2CCCCCC2)c1	i	-5	3	-1	327
Cc1cc(-c2csc3nc[nH]c(=S)c23)cc(C)c1C	i	32	1	2	287
CN(C)c1ccc(N=Cc2nc(-c3ccccc3)oc2OC(=O)c2ccccc2)cc1	i	-107	0	4	5.7*
CCOC(=O)c1ccc(-c2ccc(/C=N/NC(=O)c3cncc(Br)c3)o2)cc1	i	-64	-1	3	265
NCCNC(=O)Cc1cccc(NC(=O)Cc2ccc(Nc3ncnc4c3ncn4[C@@H]3O[C@H](CO)[C@@H](O)[C@H]3O)cc2)c1	i	-9	2	10*	229
CCOC(=O)c1nc2cc3n(c(CC(C)C)c-2c1C)CC(C)=C3C	+	-4	3	-1	132
COc1ccc(NC(=O)c2ccc(S(=O)(=O)N(C)c3ccccc3)cc2)cc1S(=O)(=O)N1CCOCC1	i	6	.	0	.
O=C(NCc1ccco1)c1cc(-c2ccc(F)cc2)on1	i	-93	3	7	386
CN(C)S(=O)(=O)c1cccc(NC(=O)c2sccc2-c2ccccc2)c1	+	-10	.	1	157
CCCc1c(-c2ccc(Cl)cc2)ncn1CCc1ccccc1OC	i	8	.	.	.
CC(=O)Nc1cccc(-c2ccnc3c2CC(C)(C(=O)NCCC(F)(F)F)O3)c1 (stereo not given)	+	-35	.	-5	.
Cc1ccccc1C(=O)NCC(=O)OCC(=O)NNC(=O)c1ccccc1F	i	10	.	0	.
N#Cc1ccc(N[C@@H]2CCN3C(=O)c4ccccc4[C@@H]3C[C@H]2O)cc1	+	-11	.	0	.
COc1ccc(CCCNC(=O)C2Cc3c(-c4ccc(NC(C)=O)cc4)ccnc3O2)cc1 (stereo not given)	i	-4	.	1	.
CCC(=O)c1cn(CC(=O)Nc2cccc(C)c2C)c2ccccc12	i	12	5	0	442
O=C(c1ccc([N+](=O)[O-])s1)N1CCCc2ccccc21	+	-7	-1	3	369
O=C(Nc1cccc(C(=O)N2CCOCC2)c1)C1CCCC1	i	-9	.	-2	.
O=C(NCC(c1ccco1)N1CCc2ccccc2C1)c1ccc(Cl)c([N+](=O)[O-])c1 (stereo not given)	i	-6	1	-2	327
COC(=O)C1C=CC(OC2OC(COC(C)=O)C(OC(C)=O)C(OC(C)=O)C2OC(C)=O)n2c(=O)n(-c3ccccc3)c(=O)n21 (stereo not given)	.	-8	.	-9	.
CCN(C(=O)c1cc2c(=O)[nH]c3ccc(C)cc3c2s1)c1cccc(C)c1	i	-2	-1	-1	0.0*
CC(C)(C)n1ncc2c(=O)n(CC(=O)NCc3ccc(F)cc3)cnc21	+	-197	-4	-4	302
N#C/C(=N\Nc1ccc(S(=O)(=O)N2CCOCC2)cc1)C(N)=S	+	18	-3	-1	213
